Test results published in PMC8313742 (Molecular Metabolism, 2021).

What was measured:
[1] = biological target: T1, Amylin 3 receptor (AMY3R; CHO K1 CALCR RAMP3) (Homo sapiens, UniProt O60896+P30988); assay: PathHunter β-arrestin recruitment reporter assay, amylin receptor; type: cell-based; details: 10% FBS (Table S1)
T1 sequence (P30988 25-474): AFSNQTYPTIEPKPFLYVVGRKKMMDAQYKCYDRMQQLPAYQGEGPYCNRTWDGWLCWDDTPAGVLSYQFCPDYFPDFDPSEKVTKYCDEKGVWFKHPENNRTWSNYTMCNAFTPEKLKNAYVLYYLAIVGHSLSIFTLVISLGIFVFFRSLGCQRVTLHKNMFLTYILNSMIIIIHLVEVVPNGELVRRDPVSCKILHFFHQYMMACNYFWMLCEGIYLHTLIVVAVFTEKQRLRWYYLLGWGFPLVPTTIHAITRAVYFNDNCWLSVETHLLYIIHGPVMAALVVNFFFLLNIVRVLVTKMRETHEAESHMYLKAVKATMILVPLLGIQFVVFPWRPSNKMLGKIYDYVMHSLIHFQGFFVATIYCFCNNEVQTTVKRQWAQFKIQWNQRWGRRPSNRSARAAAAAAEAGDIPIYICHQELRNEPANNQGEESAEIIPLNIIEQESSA
T1 sequence (O60896 24-148 partner): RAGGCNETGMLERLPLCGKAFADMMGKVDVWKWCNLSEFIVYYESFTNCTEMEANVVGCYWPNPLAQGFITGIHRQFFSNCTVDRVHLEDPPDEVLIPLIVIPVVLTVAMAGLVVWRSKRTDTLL

AMY3R cell line = type: binding, human; details: competition with […] 125I-sCT, AMY3R cells, triplicates
[2] = tested on: obese male Sprague Dawley rats (HFD); assay: Acute food intake and body weight after single s.c. injection; type: in vivo, rat; details: HFD SD rats; for body weight change after single injection: single s.c. 3 nmol/kg, 96-hour profile, n = 4
Outline: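 Male Sprague Dawley rats on 60 kcal% fat diet from 5–6 weeks of age were used when obese (>500 g). They were allocated by body weight and given a single s.c. injection at time 0. Food intake and body weight were recorded daily for 96–144 h. tAUC (0–96 h) was calculated. n = 4–10 per group. One-way ANOVA with Tukey versus vehicle; mean ± SEM.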

[3] = tested on: obese male Sprague Dawley rats (HFD); assay: Acute gastric emptying rate; type: in vivo, rat; details: plasma acetaminophen, n = 8
Outline: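 Obese HFD-fed male Sprague Dawley rats were fasted overnight, then given s.c. test compound plus oral glucose bolus and acetaminophen at time 0. Tail-vein EDTA blood was taken at 0, 30, 60, 120 and 240 min. Plasma acetaminophen by ELISA served as gastric emptying estimate, expressed as % of vehicle. n = 8. One-way ANOVA/Tukey at 60 and 240 min; Kruskal–Wallis/Dunn at 30 and 120 min.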

[4] = tested on: Zucker diabetic fatty (fa/fa; ZDF) rats; assay: 8-week intervention study in ZDF rats; type: in vivo, rat; details: for HbA1c levels compared to vehicle / OGTT blood glucose iAUC compared to vehicle: KBP-066 […] q.d.; for HbA1c levels compared to vehicle: KBP-066A 1.5 and 3 nmol/kg q.3.d.; for vehicle-corrected reduction in HbA1c at the end of the study: dose not given; for OGTT blood glucose iAUC compared to vehicle: OGTT 1 g/kg after seven weeks, KBP-066A 0.75 and 3 nmol/kg q.3.d.; for tAUC, BW / tAUC, FI / Epididymal AT / Inguinal AT / Perirenal AT: n = 10, mean ± SEM; for Epididymal AT / Inguinal AT / Perirenal AT: study end
HFD Sprague Dawley rats = assay: Chronic 4-week study in high-fat diet-fed Sprague Dawley rats; type: in vivo, rat; details: for tAUC, BW / tAUC, FI / Epididymal AT / Inguinal AT / Perirenal AT: 4 weeks, n = 6, mean ± SEM; for Epididymal AT / Inguinal AT / Perirenal AT: study end
Outline: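 Male Sprague Dawley rats fed 60 kcal% fat diet from 5–6 weeks old for 20 weeks were randomized by body weight (n = 6). Dosing was s.c. saline or test compound q.3.d. for 4 weeks. Body weight and food intake were taken daily, and tAUC calculated. Terminal OGTT (2 g/kg, 4 mL/kg p.o.) was run after 14-h fast, 24 h post-dose, with glucose iAUC. Epididymal, perirenal and inguinal fat were weighed.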

[5] = single s.c. 36 nmol/kg, n = 6-10
[6] = 0.75 nmol/kg s.c. q.3.d., 8 weeks

Ac-CSNLSTCXLGRLSQDLHRLQTYPKTDVGANAP-NH2 [KBP-066]
fold lower EC50 than KBP-066A for the AMYR [1]: eight-fold
change of IC50 in 2% HSA compared to 0.01% HSA (AMY3R cell line): not affected by the difference in HSA concentration
body weight change after single injection [2]: completely returned to the baseline after 72 h
gastric emptying rate at 30 min ([3]; […] s.c., overnight fasted rats): reduced the gastric emptying rate
gastric emptying rate at 60 and 120 min ([3]; both doses 0.75 and […] s.c.): significantly did so
HbA1c levels compared to vehicle ([4]; 8 weeks): significantly improved
vehicle-corrected reduction in HbA1c at the end of the study ([4]; 8 weeks): 31%
OGTT blood glucose iAUC compared to vehicle [4]: significantly reduced

Ac-CSNLSTCXLGKLSQDLHRLQTYPKTDVGANAP-NH2 [KBP-066A]
change of IC50 in 2% HSA compared to 0.01% HSA (AMY3R cell line): 100 fold
effect on food intake and body weight ([2]; single s.c. 0.5 nmol/kg (lowest dose), n = 6-10): only had a minor effect on both parameters
body weight change after single injection [2]: still markedly reduced even 96 h post-injection
duration of effect on body weight [2, 5]: 144 h
duration of effect on food intake [2, 5]: 120 h
tAUC, BW (HFD Sprague Dawley rats; 1 nmol/kg s.c. q.3.d.): 2584 ± 7∗∗∗ g∗days^−1
tAUC, FI (HFD Sprague Dawley rats; 1 nmol/kg s.c. q.3.d.): 617 ± 10∗∗∗ g∗days^−1
Epididymal AT (HFD Sprague Dawley rats; 1 nmol/kg s.c. q.3.d.): 4.4 ± 1.0 g
Inguinal AT (HFD Sprague Dawley rats; 1 nmol/kg s.c. q.3.d.): 2.8 ± 0.3 g
Perirenal AT (HFD Sprague Dawley rats; 1 nmol/kg s.c. q.3.d.): 3.5 ± 0.9 g
tAUC, BW (HFD Sprague Dawley rats; 2 nmol/kg s.c. q.3.d.): 2452 ± 6∗∗∗¤ g∗days^−1
tAUC, FI (HFD Sprague Dawley rats; 2 nmol/kg s.c. q.3.d.): 518 ± 6∗∗∗¤¤¤ g∗days^−1
Epididymal AT (HFD Sprague Dawley rats; 2 nmol/kg s.c. q.3.d.): 3.9 ± 1.1 g
Inguinal AT (HFD Sprague Dawley rats; 2 nmol/kg s.c. q.3.d.): 1.9 ± 0.5 g
Perirenal AT (HFD Sprague Dawley rats; 2 nmol/kg s.c. q.3.d.): 2.7 ± 0.7∗∗ g
tAUC, BW (HFD Sprague Dawley rats; 4 nmol/kg s.c. q.3.d.): 2458 ± 8∗∗∗ g∗days^−1
tAUC, FI (HFD Sprague Dawley rats; 4 nmol/kg s.c. q.3.d.): 532 ± 10∗∗∗¤¤ g∗days^−1
Epididymal AT (HFD Sprague Dawley rats; 4 nmol/kg s.c. q.3.d.): 4.2 ± 1.2 g
Inguinal AT (HFD Sprague Dawley rats; 4 nmol/kg s.c. q.3.d.): 2.9 ± 1.4 g
Perirenal AT (HFD Sprague Dawley rats; 4 nmol/kg s.c. q.3.d.): 2.8 ± 1.0∗∗ g
OGTT glucose iAUC compared to vehicle (HFD Sprague Dawley rats; OGTT after four weeks, KBP-066A 1, 2, 4 nmol/kg q.3.d.): not statistically significant compared to vehicle
effect on fasting blood glucose levels ([4]; 0.75 nmol/kg q.3.d. (lowest dose), 8 weeks): minor
tAUC, BW [4, 6]: 6180 ± 67 g∗days^−1
tAUC, FI [4, 6]: 3815 ± 135∗∗¤ g∗days^−1
Epididymal AT [4, 6]: 3.7 ± 0.1 g
Inguinal AT [4, 6]: 4.8 ± 0.4 g
Perirenal AT [4, 6]: 6.0 ± 0.3 g
fasting blood glucose levels (tAUC) compared to KBP-066 q.d. ([4]; 3 nmol/kg q.3.d. (highest dose), 8 weeks): significantly improved
tAUC, BW ([4]; 3 nmol/kg s.c. q.3.d., 8 weeks): 6409 ± 122 g∗days^−1
tAUC, FI ([4]; 3 nmol/kg s.c. q.3.d., 8 weeks): 2898 ± 61∗∗∗ g∗days^−1
Epididymal AT ([4]; 3 nmol/kg s.c. q.3.d., 8 weeks): 4.7 ± 0.2 g
Inguinal AT ([4]; 3 nmol/kg s.c. q.3.d., 8 weeks): 6.3 ± 0.7 g
Perirenal AT ([4]; 3 nmol/kg s.c. q.3.d., 8 weeks): 6.7 ± 0.4 g
plasma insulin (tAUC) compared to KBP-066 q.d. ([4]; 8 weeks, 3 nmol/kg q.3.d.): significantly preserved plasma insulin at higher levels
HbA1c levels compared to vehicle ([4]; 8 weeks): significantly improved
vehicle-corrected reduction in HbA1c at the end of the study ([4]; 8 weeks): 46%
OGTT blood glucose iAUC compared to vehicle [4]: significantly reduced
